The values that follow come from ChEMBL document CHEMBL2177000, “Pharmacokinetic optimization of class-selective histone deacetylase inhibitors and identification of associated candidate predictive biomarkers of hepatocellular carcinoma tumor response” (J Med Chem, 2012).

In data set [1] the target is T1, Histone deacetylase 8 (Homo sapiens, UniProt Q9BY41).
T1 sequence (Q9BY41 whole entry): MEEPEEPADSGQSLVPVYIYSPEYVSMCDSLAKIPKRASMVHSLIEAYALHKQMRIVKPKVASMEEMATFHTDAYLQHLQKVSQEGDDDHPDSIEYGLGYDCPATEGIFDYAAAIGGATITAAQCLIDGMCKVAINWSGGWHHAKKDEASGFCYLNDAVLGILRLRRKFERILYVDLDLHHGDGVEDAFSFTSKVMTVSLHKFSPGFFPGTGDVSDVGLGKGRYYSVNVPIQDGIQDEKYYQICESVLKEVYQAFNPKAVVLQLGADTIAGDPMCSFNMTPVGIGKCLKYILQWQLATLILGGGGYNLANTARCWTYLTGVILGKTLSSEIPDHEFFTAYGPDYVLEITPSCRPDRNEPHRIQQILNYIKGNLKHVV
Put plainly: Inhibition of HDAC8 using p53 (379 to 382 residues) based fluorogenic peptide substrate.

Data set [2] concerns the target Histone deacetylase 4 (Homo sapiens, UniProt P56524). The experiment in a line: Inhibition of HDAC4 using p53 (379 to 382 residues) based fluorogenic peptide substrate.
The target of data set [3] is Cytochrome P450 2C9 (Homo sapiens, UniProt P11712). Put plainly: Inhibition of CYP2C9 in human liver microsomes in presence of NADPH by LC-MS/MS method. The format is ADME, Microsome. In general terms: Liver microsomes are vesicles of endoplasmic reticulum, rich in cytochrome P450 enzymes.
Data set [4] in a line: Oral bioavailability in BALB/C mouse at 10 mg/kg by LC-MS/MS method. The format is ADME, organism-based. The settings on record: BALB/C, in vivo. In outline:
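Bioavailability from single-dose iv (2 mg/kg, 5% DMSO/40% PEG400/55% saline) and oral gavage (10 mg/kg, 0.445% microcrystalline cellulose microsuspension) studies in BALB/C nude mice (N = 16 per arm); plasma at eight (po) or nine (iv) time points, LC-MS/MS, noncompartmental analysis.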

A short description of data set [5]: Cmax in BALB/C mouse at 10 mg/kg, po or 2 mg/kg, iv by LC-MS/MS method. The format is ADME, organism-based. The settings on record: BALB/C, in vivo. In outline:
(§1)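 Female-unspecified BALB/C nude mice (15−20 g, N = 16 per arm); iv bolus 2 mg/kg in 5% DMSO/40% PEG400/55% saline and/or oral gavage 10 mg/kg as 0.445% microcrystalline cellulose microsuspension. Blood sampled at nine (iv) or eight (po) time points into sodium heparin tubes; plasma by LC-MS/MS; noncompartmental analysis.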

Data set [6] in a line: Half life in BALB/C mouse at 10 mg/kg, po or 2 mg/kg, iv by LC-MS/MS method. The settings on record: BALB/C, in vivo. It is filed as ADME, organism-based. In short, it runs like this: as §1
Data set [7] has as its target T2, Histone deacetylase 7 (Homo sapiens, UniProt Q8WUI4).
T2 sequence (Q8WUI4 whole entry): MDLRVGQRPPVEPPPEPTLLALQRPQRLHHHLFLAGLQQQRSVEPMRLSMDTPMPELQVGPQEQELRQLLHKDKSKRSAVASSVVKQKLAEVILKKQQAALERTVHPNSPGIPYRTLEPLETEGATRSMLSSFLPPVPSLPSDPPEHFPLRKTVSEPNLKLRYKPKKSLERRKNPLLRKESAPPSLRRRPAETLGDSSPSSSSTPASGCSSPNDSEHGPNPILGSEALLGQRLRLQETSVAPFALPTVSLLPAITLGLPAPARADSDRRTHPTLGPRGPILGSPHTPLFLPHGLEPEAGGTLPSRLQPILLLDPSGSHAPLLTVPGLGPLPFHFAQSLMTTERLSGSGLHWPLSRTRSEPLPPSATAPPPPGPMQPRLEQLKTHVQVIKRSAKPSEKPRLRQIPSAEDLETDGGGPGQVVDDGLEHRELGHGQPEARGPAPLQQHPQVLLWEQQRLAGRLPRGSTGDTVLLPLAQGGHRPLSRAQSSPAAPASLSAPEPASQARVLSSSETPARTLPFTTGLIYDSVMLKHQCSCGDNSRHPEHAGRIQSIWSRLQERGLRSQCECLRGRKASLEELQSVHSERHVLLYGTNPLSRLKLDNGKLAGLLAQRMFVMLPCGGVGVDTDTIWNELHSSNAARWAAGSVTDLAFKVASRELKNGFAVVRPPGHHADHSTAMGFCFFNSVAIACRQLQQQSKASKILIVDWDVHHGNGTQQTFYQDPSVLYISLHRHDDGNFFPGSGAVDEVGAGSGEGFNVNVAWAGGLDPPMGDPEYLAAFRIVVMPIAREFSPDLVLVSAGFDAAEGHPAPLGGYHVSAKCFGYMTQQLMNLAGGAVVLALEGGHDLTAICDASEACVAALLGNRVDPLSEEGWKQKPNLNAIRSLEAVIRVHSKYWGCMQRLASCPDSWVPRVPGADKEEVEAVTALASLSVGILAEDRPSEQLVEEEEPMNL
Put plainly: Inhibition of HDAC7 using p53 (379 to 382 residues) based fluorogenic peptide substrate.

The nature of data set [8]: Clearance in BALB/C mouse at 10 mg/kg, po or 2 mg/kg, iv by LC-MS/MS method. The format is ADME, organism-based. The settings on record: in vivo. In short, it runs like this:
as §1

Data set [9] is described as follows: Tmax in BALB/C mouse at 10 mg/kg, po or 2 mg/kg, iv by LC-MS/MS method. The settings on record: BALB/C, in vivo. The format is ADME, organism-based. In outline:
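Single-dose PK: iv bolus 2 mg/kg in 5% DMSO/40% PEG400/55% saline and/or oral gavage 10 mg/kg as 0.445% microcrystalline cellulose microsuspension; BALB/C nude mice (15−20 g, N = 16 per arm) or male Sprague−Dawley rats (250 ± 20 g, N = 3). Blood at eight (po) or nine (iv) time points into sodium heparin, plasma by LC-MS/MS, noncompartmental analysis.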

Data set [10] addresses Histone deacetylase (Homo sapiens) (UniProt Q13547+O15379+Q9UBN7+Q92769+Q9UQL6+Q8WUI4+Q9BY41+Q96DB2+P56524+Q9UKV0+Q969S8). The experiment in a line: Inhibition of Class 1 histone deacetylase in human HeLa cells assessed as induction in p21 protein expression at 3 uM incubated for 16 hrs by luciferase reporter gene assay relative to HDAC inhibitor entinostat. The format is cell-based. The arrangement: scale not given: the % may be the effect or the level left. (A reporter such as luciferase makes a cellular process visible.)

Data set [11] concerns the target T3, Histone deacetylase 11 (Homo sapiens, UniProt Q96DB2).
T3 sequence (Q96DB2 whole entry): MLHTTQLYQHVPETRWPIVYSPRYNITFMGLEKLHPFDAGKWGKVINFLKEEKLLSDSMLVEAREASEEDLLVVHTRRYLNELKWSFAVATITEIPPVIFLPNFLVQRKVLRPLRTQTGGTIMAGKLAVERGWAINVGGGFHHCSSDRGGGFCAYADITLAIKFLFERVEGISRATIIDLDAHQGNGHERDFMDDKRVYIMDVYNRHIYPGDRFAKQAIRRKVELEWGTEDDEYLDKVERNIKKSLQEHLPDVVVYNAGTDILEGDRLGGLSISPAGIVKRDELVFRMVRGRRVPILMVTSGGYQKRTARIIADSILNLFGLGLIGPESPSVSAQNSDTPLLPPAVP
The experiment in a line: Inhibition of HDAC11 using p53 (379 to 382 residues) based fluorogenic peptide substrate.

Data set [12] is described as follows: AUC in BALB/C mouse at 10 mg/kg, po or 2 mg/kg, iv by LC-MS/MS method. It is filed as ADME, organism-based, Plasma. The settings on record: BALB/C, plasma. In outline:
as §1

The structures appear in SMILES notation.

Sequence of Cytochrome P450 2C9 (P11712 whole entry): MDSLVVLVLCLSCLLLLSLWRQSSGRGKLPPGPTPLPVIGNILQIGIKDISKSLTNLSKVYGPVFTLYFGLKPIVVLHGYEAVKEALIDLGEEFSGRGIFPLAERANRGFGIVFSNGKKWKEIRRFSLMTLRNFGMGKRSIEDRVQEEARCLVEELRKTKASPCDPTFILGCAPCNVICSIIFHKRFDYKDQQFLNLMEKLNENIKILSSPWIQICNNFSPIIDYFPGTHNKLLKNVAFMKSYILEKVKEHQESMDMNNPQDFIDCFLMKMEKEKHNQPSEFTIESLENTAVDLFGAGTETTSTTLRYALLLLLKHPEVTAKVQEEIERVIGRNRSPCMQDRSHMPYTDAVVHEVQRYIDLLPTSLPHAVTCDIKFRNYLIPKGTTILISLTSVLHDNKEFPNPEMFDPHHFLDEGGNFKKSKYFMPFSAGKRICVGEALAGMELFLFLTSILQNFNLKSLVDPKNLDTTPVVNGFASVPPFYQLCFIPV
Sequence of Histone deacetylase 4 (P56524 whole entry, the tested form may be a part): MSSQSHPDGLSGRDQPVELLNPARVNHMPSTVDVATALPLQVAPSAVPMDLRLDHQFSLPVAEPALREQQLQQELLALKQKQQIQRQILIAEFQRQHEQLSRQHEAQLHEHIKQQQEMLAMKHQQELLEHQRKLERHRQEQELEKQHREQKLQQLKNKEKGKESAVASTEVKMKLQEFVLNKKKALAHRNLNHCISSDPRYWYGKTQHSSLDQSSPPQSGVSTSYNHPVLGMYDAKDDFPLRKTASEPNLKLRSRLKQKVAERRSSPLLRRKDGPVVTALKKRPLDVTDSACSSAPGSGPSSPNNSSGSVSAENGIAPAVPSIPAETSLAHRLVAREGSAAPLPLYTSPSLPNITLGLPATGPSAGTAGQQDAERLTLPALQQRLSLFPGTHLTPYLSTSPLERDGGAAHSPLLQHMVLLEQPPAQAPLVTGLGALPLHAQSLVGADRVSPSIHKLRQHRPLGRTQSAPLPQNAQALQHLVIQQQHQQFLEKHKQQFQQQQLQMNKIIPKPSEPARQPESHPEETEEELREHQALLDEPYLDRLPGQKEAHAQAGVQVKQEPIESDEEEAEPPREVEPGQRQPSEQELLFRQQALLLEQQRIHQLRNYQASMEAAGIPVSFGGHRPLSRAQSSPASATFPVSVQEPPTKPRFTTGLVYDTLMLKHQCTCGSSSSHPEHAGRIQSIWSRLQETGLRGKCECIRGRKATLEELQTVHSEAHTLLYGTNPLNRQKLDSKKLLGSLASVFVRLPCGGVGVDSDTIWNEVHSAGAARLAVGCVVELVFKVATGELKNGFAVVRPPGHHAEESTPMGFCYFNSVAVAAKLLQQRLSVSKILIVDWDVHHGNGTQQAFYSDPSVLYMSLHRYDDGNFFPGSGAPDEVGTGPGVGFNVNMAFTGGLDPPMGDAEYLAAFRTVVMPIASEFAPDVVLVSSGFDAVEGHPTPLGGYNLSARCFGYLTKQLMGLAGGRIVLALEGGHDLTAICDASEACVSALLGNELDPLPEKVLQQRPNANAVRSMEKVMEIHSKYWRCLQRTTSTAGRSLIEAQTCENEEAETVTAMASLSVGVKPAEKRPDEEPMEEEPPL

What is called IC50 is the concentration that inhibits the measured activity by half. Usually bioavailability stands for dose-corrected exposure relative to a reference, in per cent. By Cmax is commonly meant the highest concentration seen after dosing. What is called half-life is the time needed for the level to fall by half in the phase considered. For orientation: Tmax means the time from dosing to the highest level. The term AUC denotes concentration integrated over time. For `CN1C[C@H](C(=O)Nc2ccc(Cl)cc2)[C@@H](c2ccc(/C=C/C(=O)Nc3ccccc3N)cc2F)C1` (racemic), the IC50 in data set [1] is above 30 µM; in data set [2], 46 µM; in data set [3], 13 µM; in data set [7] it was above 30 µM; in data set [11], above 30 µM. Moreover, in data set [4], the bioavailability amounted to 49%. Moreover, the Cmax in data set [5] was found to be 828 ng/mL. The half-life in data set [6] was 3.4 h. In [8], this compound registered a clearance of 23 mL/min/kg. In data set [9], the Tmax came out at 2 h. Further, the Activity in data set [10] worked out at 130%. In data set [12], this compound gave an AUC of 3570 ng·h/mL.
As for `CN1C[C@H](C(=O)Nc2ccc(Cl)cc2)[C@@H](c2ccc(/C=C/C(=O)Nc3ccccc3N)cc2)C1` [listing 1 of 2 here], the concentration for half-maximal inhibition (IC50) in data set [1] is above 30 µM; in data set [2] it was 13 µM; in data set [3], 29 µM; in data set [7], above 30 µM; in data set [11] it was 14 µM.
Turning to `CN1C[C@H](C(=O)Nc2ccc(Cl)cc2)[C@@H](c2ccc(/C=C/C(=O)Nc3ccccc3N)cc2)C1` [listing 2 of 2 here], the Activity in [10] was 257%.
In the case of `CN1C[C@@H](C(=O)Nc2ccc(Cl)cc2)[C@H](c2ccc(/C=C/C(=O)Nc3ccccc3N)cc2)C1`, the IC50 in [1] is above 30 µM; in data set [2], 36 µM; in [3] it was 23 µM; in data set [7], above 30 µM; in [11] it was 20 µM. The bioavailability in [4] was 89%. In data set [5], this compound gave a Cmax of 450 ng/mL. The compound also gave a half-life in data set [6] of 6.2 h. Further, the clearance in data set [8] is 58 mL/min/kg. In [9], the Tmax came out at 1 h. The compound also gave an AUC in data set [12] of 2540 ng·h/mL.
